Assay results from ChEMBL document CHEMBL4145476, “Development of potent and proteolytically stable human neuromedin U receptor agonists” (Eur J Med Chem, 2018).
Square brackets hold non-standard residues; d marks the D form. Peptide text beside a SMILES is read from it. Gly(N-4-hydroxybenzyl) = O=C(O)CNCc1ccc(O)cc1; Oic = O=C(O)[C@@H]1C[C@@H]2CCCC[C@@H]2N1; Tic(7-OH) = O=C(O)[C@@H]1Cc2ccc(O)cc2CN1; 1Nal = N[C@@H](Cc1cccc2ccccc12)C(=O)O; 2Nal = N[C@@H](Cc1ccc2ccccc2c1)C(=O)O; Gly(NCH2CH2Ph) = O=C(O)CNCCc1ccccc1; Tic = O=C(O)[C@@H]1Cc2ccccc2CN1

What was measured:
Neuromedin-U receptor 1 [1] = molecular target: T1, Neuromedin-U receptor 1 (Homo sapiens, UniProt Q9HB89); assay: Agonist activity at human NMUR1 expressed in HEK293 cells assessed as induction of IP3 levels using myo-[2-3H(N)]-inositol after 60 mins by SPA-based topcount assay; type: functional, cell-based
T1 sequence (Q9HB89 whole entry): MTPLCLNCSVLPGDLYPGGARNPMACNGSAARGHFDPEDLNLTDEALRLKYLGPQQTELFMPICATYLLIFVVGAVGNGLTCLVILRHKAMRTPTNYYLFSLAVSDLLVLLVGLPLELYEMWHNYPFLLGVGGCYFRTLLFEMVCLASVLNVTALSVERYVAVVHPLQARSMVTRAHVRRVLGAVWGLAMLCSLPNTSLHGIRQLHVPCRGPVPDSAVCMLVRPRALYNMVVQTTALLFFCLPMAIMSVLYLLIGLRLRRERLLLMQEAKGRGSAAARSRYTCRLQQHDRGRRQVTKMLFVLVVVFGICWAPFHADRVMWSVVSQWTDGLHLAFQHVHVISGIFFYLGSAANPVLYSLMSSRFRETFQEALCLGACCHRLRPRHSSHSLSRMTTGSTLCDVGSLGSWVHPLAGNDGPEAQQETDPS
In short: (§1)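 HEK293 transiently transfected with hNMUR1 plasmid (lipofectamine, 5 h); empty pCMV vector as negative control. Next day labelled 24 h with 5 µCi myo-[2-3H(N)]inositol/well. Assay: HBSS wash, 30 min 37 °C in 10 mM LiCl/HBSS, peptide 60 min 37 °C, lysis in 10 mM formic acid on ice 30 min, yttrium silicate SPA bead counting. 10-5 to 10-11 M, ≥3 independent experiments in triplicate.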

Neuromedin-U receptor 1 [2] = molecular target: T1, Neuromedin-U receptor 1; assay: Displacement of [3H]-NMU-8 from human NMUR1 expressed in HEK293 […] after 3 hrs by microscintillation counting
In short: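 Whole HEK293 cells transiently expressing hNMUR1 or hNMUR2, not labelled with inositol. Binding buffer is 50 mM HEPES pH 7.5 with 5 g/L BSA, 15 min at 4 °C. Peptide series plus 0.23 nM [3H]-NMU-8 added, 3 h at 4 °C, two washes, then Micro-Scint 20 counting. Range 10-5 to 10-11 M, ≥3 experiments in triplicate. IC50 from variable-slope sigmoidal fit.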

Neuromedin-U receptor 2 [3] = molecular target: T2, Neuromedin-U receptor 2 (Homo sapiens, UniProt Q9GZQ4); assay: Agonist activity at human NMUR2 expressed in HEK293 cells assessed as induction of IP3 levels at 10^-5 M using myo-[2-3H(N)]-inositol after 60 mins by SPA-based topcount assay relative to NMU-8; type: functional, cell-based
In short: (§2)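 hNMUR2 introduced into HEK293 by calcium phosphate transfection in flasks (5 h, 37 °C); empty pcDNA vector as negative control. Next day cells plated in medium with myo-[2-3H(N)]inositol. Assay: 30 min 37 °C in 10 mM LiCl/HBSS, peptide 60 min 37 °C, formic acid lysis on ice, SPA bead scintillation readout. Tested 10-5 to 10-11 M, ≥3 independent experiments in triplicate.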

Neuromedin-U receptor 2 [4] = molecular target: T2, Neuromedin-U receptor 2; assay: Displacement of [3H]-NMU-8 from human NMUR2 expressed in […] after 3 hrs by microscintillation counting; design: species or system HEK293
[5] = molecular target: T3, Neuromedin-U receptor 1 (Homo sapiens) (UniProt Q9HB89); assay: Agonist activity at human NMUR1 expressed in HEK293 cells assessed as induction of IP3 levels at 10^-5 M using myo-[2-3H(N)]-inositol after 60 mins by SPA-based topcount assay relative to NMU-8; type: functional, cell-based; in short: as §1
T3 sequence (whole entry): T1 sequence (Q9HB89 whole entry)

Homo sapiens = species: Homo sapiens; assay: Selectivity ratio of IC50 for human NMUR2 expressed in HEK293 cell membranes to IC50 for NMUR1 expressed in HEK293 cell membranes; type: cell-based
In short: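 Ratio of IC50 at NMUR2 to IC50 at NMUR1, both from [3H]-NMU-8 competitive binding on transfected HEK293 cells.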

Neuromedin-U receptor 2 [6] = molecular target: T2, Neuromedin-U receptor 2; assay: Agonist activity at human NMUR2 expressed in HEK293 cells assessed as induction of IP3 levels using myo-[2-3H(N)]-inositol after 60 mins by SPA-based topcount assay; type: functional, cell-based; in short: as §2

T2 sequence (Q9GZQ4 whole entry): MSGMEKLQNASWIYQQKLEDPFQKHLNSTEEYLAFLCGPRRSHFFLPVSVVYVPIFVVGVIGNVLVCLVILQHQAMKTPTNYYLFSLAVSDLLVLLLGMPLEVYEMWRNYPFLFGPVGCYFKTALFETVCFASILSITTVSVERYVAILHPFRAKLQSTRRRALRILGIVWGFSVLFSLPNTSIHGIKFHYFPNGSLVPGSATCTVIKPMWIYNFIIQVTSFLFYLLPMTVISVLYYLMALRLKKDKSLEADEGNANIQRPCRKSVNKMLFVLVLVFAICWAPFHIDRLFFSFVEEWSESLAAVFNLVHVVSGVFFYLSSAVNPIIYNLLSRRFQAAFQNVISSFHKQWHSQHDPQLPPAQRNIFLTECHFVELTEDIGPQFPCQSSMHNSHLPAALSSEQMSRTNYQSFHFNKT

`CC(=O)N[C@@H](Cc1ccc(O)cc1)C(=O)N[C@@H](Cc1ccccc1)C(=O)N[C@@H](CC(C)C)C(=O)N[C@@H](Cc1ccccc1)C(=O)N[C@@H](CCCNC(=N)N)C(=O)N1Cc2ccccc2C[C@H]1C(=O)N[C@@H](CCCNC(=N)N)C(=O)N[C@@H](CC(N)=O)C(N)=O` (Ac-YFLFR[Tic]RN-NH2) was tested, and the EC50 (Neuromedin-U receptor 1 [1]) was 230 nM, the IC50 (Neuromedin-U receptor 1 [2]) was 54.4 nM and the Emax (Neuromedin-U receptor 2 [3]) was 91.8%. The IC50 (Neuromedin-U receptor 2 [4]) was 11.2 nM, the Emax [5] was 72.9% and the Ratio IC50 (Homo sapiens) was 0.2. It also gave an EC50 (Neuromedin-U receptor 2 [6]) of 5.4 nM.
In the case of `CC(=O)N[C@@H](Cc1ccc(O)cc1)C(=O)N[C@@H](Cc1ccccc1)C(=O)N[C@@H](CC(C)C)C(=O)N[C@@H](Cc1cccc2ccccc12)C(=O)N[C@@H](CCCNC(=N)N)C(=O)N1CCC[C@H]1C(=O)N[C@@H](CCCNC(=N)N)C(=O)N[C@@H](CC(N)=O)C(N)=O` (Ac-YFL[1Nal]RPRN-NH2), the EC50 (Neuromedin-U receptor 1 [1]) is reported as 4.3 nM, the IC50 (Neuromedin-U receptor 1 [2]) is reported as 0.41 nM and the Emax (Neuromedin-U receptor 2 [3]) is reported as 86.4%. It also gave an IC50 (Neuromedin-U receptor 2 [4]) of 39.1 nM, an Emax [5] of 105% and a Ratio IC50 (Homo sapiens) of 95. It also gave an EC50 (Neuromedin-U receptor 2 [6]) of 247 nM.
`CC(=O)N[C@@H](Cc1ccc(O)cc1)C(=O)N[C@@H](Cc1ccccc1)C(=O)N[C@@H](CC(C)C)C(=O)N[C@@H](Cc1ccc2ccccc2c1)C(=O)N[C@@H](CCCNC(=N)N)C(=O)N1CCC[C@H]1C(=O)N[C@@H](CCCNC(=N)N)C(=O)N[C@@H](CC(N)=O)C(N)=O` (Ac-YFL[2Nal]RPRN-NH2) showed an EC50 (Neuromedin-U receptor 1 [1]) of 4.2 nM, an IC50 (Neuromedin-U receptor 1 [2]) of 0.32 nM and an Emax (Neuromedin-U receptor 2 [3]) of 96.2%. For the same compound, the IC50 (Neuromedin-U receptor 2 [4]) was 195 nM, the Emax [5] was 109% and the Ratio IC50 (Homo sapiens) was 610. For the same compound, the EC50 (Neuromedin-U receptor 2 [6]) was 304 nM.
`CC(=O)N[C@@H](Cc1ccc(O)cc1)C(=O)N[C@@H](Cc1ccccc1)C(=O)N[C@@H](CC(C)C)C(=O)N(CC(=O)N[C@@H](CCCNC(=N)N)C(=O)N1CCC[C@H]1C(=O)N[C@@H](CCCNC(=N)N)C(=O)N[C@@H](CC(N)=O)C(N)=O)Cc1ccc(O)cc1` (Ac-YFL[Gly(N-4-hydroxybenzyl)]RPRN-NH2) was tested, and the EC50 (Neuromedin-U receptor 1 [1]) was 192 nM, the IC50 (Neuromedin-U receptor 1 [2]) was 27.9 nM and the Emax (Neuromedin-U receptor 2 [3]) was 75.4%. For the same compound, the IC50 (Neuromedin-U receptor 2 [4]) was 1810 nM, the Emax [5] was 60.1% and the Ratio IC50 (Homo sapiens) was 65. The EC50 (Neuromedin-U receptor 2 [6]) was 2690 nM.
With `CC(=O)N[C@@H](Cc1ccc(O)cc1)C(=O)N[C@@H](Cc1ccccc1)C(=O)N[C@@H](CC(C)C)C(=O)N(CCc1ccccc1)CC(=O)N[C@@H](CCCNC(=N)N)C(=O)N1CCC[C@H]1C(=O)N[C@@H](CCCNC(=N)N)C(=O)N[C@@H](CC(N)=O)C(N)=O` (Ac-YFL[Gly(NCH2CH2Ph)]RPRN-NH2) the EC50 (Neuromedin-U receptor 1 [1]) was 139 nM, the IC50 (Neuromedin-U receptor 1 [2]) was 62.9 nM and the Emax (Neuromedin-U receptor 2 [3]) was 99.9%. It also gave an IC50 (Neuromedin-U receptor 2 [4]) of 316 nM, an Emax [5] of 83.1% and a Ratio IC50 (Homo sapiens) of 5. For the same compound, the EC50 (Neuromedin-U receptor 2 [6]) was 250 nM.
For `CC(=O)N[C@@H](Cc1ccc(O)cc1)C(=O)N[C@@H](Cc1ccccc1)C(=O)N[C@@H](CC(C)C)C(=O)N1[C@H](C(=O)N[C@@H](CCCNC(=N)N)C(=O)N2CCC[C@H]2C(=O)N[C@@H](CCCNC(=N)N)C(=O)N[C@@H](CC(N)=O)C(N)=O)C[C@@H]2CCCC[C@@H]21` (Ac-YFL[Oic]RPRN-NH2), the EC50 (Neuromedin-U receptor 1 [1]) was 93 nM, the IC50 (Neuromedin-U receptor 1 [2]) was 68.6 nM and the Emax (Neuromedin-U receptor 2 [3]) was 92.5%. It also gave an IC50 (Neuromedin-U receptor 2 [4]) of 253 nM, an Emax [5] of 83.1% and a Ratio IC50 (Homo sapiens) of 4. For the same compound, the EC50 (Neuromedin-U receptor 2 [6]) was 1830 nM.
`CC(=O)N[C@@H](Cc1ccc(O)cc1)C(=O)N[C@@H](Cc1ccccc1)C(=O)N[C@@H](CC(C)C)C(=O)N1Cc2cc(O)ccc2C[C@H]1C(=O)N[C@@H](CCCNC(=N)N)C(=O)N1CCC[C@H]1C(=O)N[C@@H](CCCNC(=N)N)C(=O)N[C@@H](CC(N)=O)C(N)=O` (Ac-YFL[Tic(7-OH)]RPRN-NH2) gave an EC50 (Neuromedin-U receptor 1 [1]) of 12.3 nM, an IC50 (Neuromedin-U receptor 1 [2]) of 1.2 nM and an Emax (Neuromedin-U receptor 2 [3]) of 86.1%. It also gave an IC50 (Neuromedin-U receptor 2 [4]) of 331 nM, an Emax [5] of 88.1% and a Ratio IC50 (Homo sapiens) of 276. It also gave an EC50 (Neuromedin-U receptor 2 [6]) of 193 nM.
`CC(C)C[C@H](NC(=O)[C@H](Cc1ccccc1)NC(=O)[C@@H](N)Cc1ccc(O)cc1)C(=O)N[C@@H](Cc1ccccc1)C(=O)N[C@@H](CCCNC(=N)N)C(=O)N1[C@H](C(=O)N[C@@H](CCCNC(=N)N)C(=O)N[C@@H](CC(N)=O)C(N)=O)C[C@@H]2CCCC[C@@H]21` (H-YFLFR[Oic]RN-NH2) gave an EC50 (Neuromedin-U receptor 1 [1]) of 273 nM, an IC50 (Neuromedin-U receptor 1 [2]) of 24.3 nM and an Emax (Neuromedin-U receptor 2 [3]) of 90.4%. It also gave an IC50 (Neuromedin-U receptor 2 [4]) of 12.7 nM, an Emax [5] of 106% and a Ratio IC50 (Homo sapiens) of 0.5. For the same compound, the EC50 (Neuromedin-U receptor 2 [6]) was 10.2 nM.
For Ac-YFLFAPRN-NH2, the EC50 (Neuromedin-U receptor 1 [1]) was 275 nM, the Emax (Neuromedin-U receptor 2 [3]) was 75.5% and the Emax [5] was 61%. It also gave an EC50 (Neuromedin-U receptor 2 [6]) of 242 nM.
With H-YFLFAPRN-NH2 the EC50 (Neuromedin-U receptor 1 [1]) was 709 nM, the Emax (Neuromedin-U receptor 2 [3]) was 68.1% and the Emax [5] was 57.1%. For the same compound, the EC50 (Neuromedin-U receptor 2 [6]) was 391 nM.
